Experimental data taken from ChEMBL document CHEMBL1139875, “Discovery of 4-aminobutyric acid derivatives possessing anticonvulsant and antinociceptive activities: a hybrid pharmacophore approach” (2007).
Activity calls are given as the source filed them. The rule behind the calls is not given here.

Columns and labels:
Rattus norvegicus [1] = assay: Anti-cold allodynia effect in Sprague-Dawley rat SNL model assessed as duration of paw withdrawal 100 mg/kg, ip after 2.5 hrs; type: functional; details: route intraperitoneal
Summary of the method: (§1)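 Left L5 spinal nerve ligation under pentobarbital (65 mg/kg i.p.). Allodynic rats dosed i.p. 100 mg/kg, vehicle 30% v/v PEG 400 in water. Acetone (100-200 µL) misted onto midplantar affected paw after 10 min acclimatization; paw withdrawal duration, mean of three samples at least 3 min apart; n = 4 rats.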

Rattus norvegicus [2] = assay: Anti-cold allodynia effect in Sprague-Dawley rat SNL model assessed as duration of paw withdrawal 100 mg/kg, ip after 2 hrs; type: functional; details: route intraperitoneal; summary of the method: as §1
Mus musculus [3] = assay: Analgesic activity in Swiss Albino mouse assessed as number of acetic acid-induced writhing per 30 min after 100 mg/kg, ip; type: functional; details: route intraperitoneal
Summary of the method: (§2)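 Mice in groups of six dosed i.p. at 100 mg/kg, controls receiving 30% v/v PEG 400 in water. Writhing induced by i.p. 0.1 mL of 3% v/v acetic acid 1 h after drug. Writhes (abdominal stretch with at least one hind limb extended) counted over 30 min; % inhibition calculated. Mean ± SEM, Student's t test.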

Rattus norvegicus [4] = assay: Antihyperalgesic effects in Sprague-Dawley rat SNL model assessed as duration of paw withdrawal at 100 mg/kg, ip after 2.5 hrs, ip; type: functional; details: route intraperitoneal
Summary of the method: (§3)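 L5 SNL rats (n = 4), dosed 100 mg/kg i.p. (vehicle 30% v/v PEG 400 in water). Pin-prick to midplantar ipsilateral left hindpaw; withdrawal duration, mean of three responses; ≥2 s defined abnormal. Mean ± SEM; one-way ANOVA with Bonferroni versus predrug.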

Rattus norvegicus [5] = assay: Effect on spontaneous pain in Sprague-Dawley rat CCI model assessed as duration of paw withdrawal at 100 mg/kg, ip after 1.5 hrs; type: functional; details: route intraperitoneal
Summary of the method: (§4)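 Unilateral CCI of sciatic nerve (Bennett and Xie) in Sprague-Dawley rats under i.p. pentobarbital sodium (65 mg/kg). Spontaneous pain is scored over 5 min after 10 min acclimatization, as cumulative time the ipsilateral paw is held off the floor. Paw lifts from locomotion or repositioning are excluded. Drug is given at 100 mg/kg i.p. with 30% v/v PEG 400 vehicle. Mean ± SEM, n = 4, compared with predrug by ANOVA/Bonferroni.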

Rattus norvegicus [6] = assay: Antihyperalgesic effects in Sprague-Dawley rat CCI model assessed as duration of paw withdrawal at 100 mg/kg, ip after 0.5 hr; type: functional; details: route intraperitoneal
Rattus norvegicus [7] = assay: Effect on spontaneous pain in Sprague-Dawley rat CCI model assessed as duration of paw withdrawal at 100 mg/kg, ip after 2 hrs; type: functional; details: route intraperitoneal; summary of the method: as §4
Rattus norvegicus [8] = assay: Antihyperalgesic effects in Sprague-Dawley rat CCI model assessed as duration of paw withdrawal at 100 mg/kg, ip after 1.5 hrs; type: functional; details: route intraperitoneal
Rattus norvegicus [9] = assay: Effect on spontaneous pain in Sprague-Dawley rat CCI model assessed as duration of paw withdrawal at 100 mg/kg, ip after 0.5 hr; type: functional; details: route intraperitoneal
Summary of the method: (§5)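 CCI rats (n = 4) dosed 100 mg/kg i.p. (vehicle 30% v/v PEG 400 in water). After 10 min acclimatization in a cage 5 cm above ground, cumulative time the ipsilateral paw was held off the floor over 5 min recorded, excluding locomotion lifts. Mean ± SEM; ANOVA/Bonferroni versus predrug.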

Rattus norvegicus [10] = assay: Antihyperalgesic effects in Sprague-Dawley rat SNL model assessed as duration of paw withdrawal at 100 mg/kg, ip after 1.5 hrs, ip; type: functional; details: route intraperitoneal; summary of the method: as §3
Mus musculus [11] = assay: Neurotoxicity in Swiss Albino mouse at 300 mg/kg, ip after 4 hrs by rotarod test; type: functional, organism-based; design: dose 300 mg/kg
Summary of the method: (§6)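 Swiss mice (20-25 g) are trained on an accelerating rotorod (10 rpm, 3.2 cm rod), then injected i.p. at 30, 100 or 300 mg/kg, with three per group. Neurotoxicity means failure to keep equilibrium for at least 1 min in each of three trials, checked at 0.5 and 4 h. The value reported is the minimum dose affecting half or more of the mice.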

Rattus norvegicus [12] = assay: Anti-cold allodynia effect in Sprague-Dawley rat SNL model assessed as duration of paw withdrawal 100 mg/kg, ip after 1 hrs; type: functional; details: route intraperitoneal; summary of the method: as §1
Rattus norvegicus [13] = assay: Antihyperalgesic effects in Sprague-Dawley rat CCI model assessed as duration of paw withdrawal at 100 mg/kg, ip after 1 hr; type: functional; details: route intraperitoneal
Rattus norvegicus [14] = assay: Anti-cold allodynia effect in Sprague-Dawley rat SNL model assessed as duration of paw withdrawal 100 mg/kg, ip after 0.5 hr; type: functional; details: route intraperitoneal; summary of the method: as §1
Mus musculus [15] = assay: Anticonvulsant activity in Swiss Albino mouse at 300 mg/kg, ip after 0.5 hr by scSTY test; type: functional, organism-based; design: dose 300 mg/kg
Summary of the method: (§7)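 Mice (Swiss, 20-25 g) given i.p. doses of 30, 100 and 300 mg/kg under ADD program protocols, three per group, examined at 0.5 and 4 h in MES, scPTZ, scSTY or scPIC seizure tests. Value is the minimum dose protecting half or more of the mice.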

Rattus norvegicus [16] = assay: Antihyperalgesic effects in Sprague-Dawley rat SNL model assessed as duration of paw withdrawal at 100 mg/kg, ip after 1 hr, ip; type: functional; details: route intraperitoneal; summary of the method: as §3
Rattus norvegicus [17] = assay: Effect on spontaneous pain in Sprague-Dawley rat CCI model assessed as duration of paw withdrawal at 100 mg/kg, ip after 1 hr; type: functional; details: route intraperitoneal; summary of the method: as §5
Mus musculus [18] = assay: Anticonvulsant activity in Swiss Albino mouse at 300 mg/kg, ip after 4 hrs by scSTY test; type: functional, organism-based; design: dose 300 mg/kg; summary of the method: as §7
Mus musculus [19] = assay: Anticonvulsant activity in Swiss Albino mouse at 300 mg/kg, ip after 4 hrs by scPIC test; type: functional, organism-based; design: dose 300 mg/kg; summary of the method: as §7
Rattus norvegicus [20] = assay: Antihyperalgesic effects in Sprague-Dawley rat CCI model assessed as duration of paw withdrawal at 100 mg/kg, ip after 2 hrs; type: functional; details: route intraperitoneal
Mus musculus [21] = assay: Neurotoxicity in Swiss Albino mouse at 300 mg/kg, ip after 0.5 hr by rotarod test; type: functional, organism-based; design: dose 300 mg/kg; summary of the method: as §6
Rattus norvegicus [22] = assay: Anti-cold allodynia effect in Sprague-Dawley rat SNL model assessed as duration of paw withdrawal 100 mg/kg, ip after 1.5 hrs; type: functional; details: route intraperitoneal; summary of the method: as §1
Rattus norvegicus [23] = assay: Antihyperalgesic effects in Sprague-Dawley rat CCI model assessed as duration of paw withdrawal at 100 mg/kg, ip after 2.5 hrs; type: functional; details: route intraperitoneal
Mus musculus [24] = assay: Anticonvulsant activity in Swiss Albino mouse at 300 mg/kg, ip after 0.5 hr by scPIC test; type: functional, organism-based; design: dose 300 mg/kg; summary of the method: as §7
Mus musculus [25] = assay: Analgesic activity in Swiss Albino mouse assessed as inhibition of acetic acid-induced writhing responses at 100 mg/kg, ip; type: functional; details: route intraperitoneal; summary of the method: as §2
Rattus norvegicus [26] = assay: Antihyperalgesic effects in Sprague-Dawley rat SNL model assessed as duration of paw withdrawal at 100 mg/kg, ip after 0.5 hr, ip; type: functional; details: route intraperitoneal; summary of the method: as §3
Mus musculus [27] = assay: Anticonvulsant activity in Swiss Albino mouse at 300 mg/kg, ip after 4 hrs by MES test; type: functional, organism-based; design: dose 300 mg/kg; summary of the method: as §7
Rattus norvegicus [28] = assay: Effect on spontaneous pain in Sprague-Dawley rat CCI model assessed as duration of paw withdrawal at 100 mg/kg, ip after 2.5 hrs; type: functional; details: route intraperitoneal; summary of the method: as §4
Mus musculus [29] = assay: Anticonvulsant activity in Swiss Albino mouse at 300 mg/kg, ip after 0.5 hr by MES test; type: functional, organism-based; design: dose 300 mg/kg; summary of the method: as §7
Mus musculus [30] = assay: Anticonvulsant activity in Swiss Albino mouse at 300 mg/kg, ip after 0.5 hr by scPTZ test; type: functional, organism-based; design: dose 300 mg/kg; summary of the method: as §7
Rattus norvegicus [31] = assay: Antihyperalgesic effects in Sprague-Dawley rat SNL model assessed as duration of paw withdrawal at 100 mg/kg, ip after 2 hrs, ip; type: functional; details: route intraperitoneal; summary of the method: as §3
Rattus norvegicus [32] = assay: Anti-dynamic allodynia effect in Sprague-Dawley rat SNL model assessed as latency to paw withdrawal 100 mg/kg, ip after 2.5 hrs; type: functional; details: route intraperitoneal
Summary of the method: (§8)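 Left L5 spinal nerve ligation rats, tested preoperatively and 9 days postoperatively, then given 100 mg/kg i.p. (vehicle 30% v/v PEG 400 in water). After 10 min acclimatization, plantar surface of affected paw stroked mildly with a cotton-bud; paw lift response recorded. n = 4; retested 0.5-2.5 h post-dose.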

Rattus norvegicus [33] = assay: Anti-dynamic allodynia effect in Sprague-Dawley rat SNL model assessed as latency to paw withdrawal 100 mg/kg, ip after 0.5 hr; type: functional; details: route intraperitoneal; summary of the method: as §8
Rattus norvegicus [34] = assay: Anti-dynamic allodynia effect in Sprague-Dawley rat SNL model assessed as latency to paw withdrawal 100 mg/kg, ip after 1 hr; type: functional; details: route intraperitoneal; summary of the method: as §8
Rattus norvegicus [35] = assay: Anti-dynamic allodynia effect in Sprague-Dawley rat SNL model assessed as latency to paw withdrawal 100 mg/kg, ip after 2 hrs; type: functional; details: route intraperitoneal; summary of the method: as §8
Rattus norvegicus [36] = assay: Anti-dynamic allodynia effect in Sprague-Dawley rat SNL model assessed as latency to paw withdrawal 100 mg/kg, ip after 1.5 hrs; type: functional; details: route intraperitoneal; summary of the method: as §8

| Compound | Activity (Rattus norvegicus [1]) [s] | Activity (Rattus norvegicus [2]) [s] | Activity (Mus musculus [3]) | Activity (Rattus norvegicus [4]) [s] | Activity (Rattus norvegicus [6]) [s] | Activity (Rattus norvegicus [8]) [s] | Activity (Rattus norvegicus [10]) [s] | Activity (Mus musculus [11]) | Activity (Rattus norvegicus [12]) [s] | Activity (Rattus norvegicus [13]) [s] | Activity (Rattus norvegicus [14]) [s] | Activity (Mus musculus [15]) | Activity (Rattus norvegicus [16]) [s] | Activity (Mus musculus [18]) | Activity (Mus musculus [19]) | Activity (Rattus norvegicus [20]) [s] | Activity (Mus musculus [21]) | Activity (Rattus norvegicus [22]) [s] | Activity (Rattus norvegicus [23]) [s] | Activity (Mus musculus [24]) | also measured |
| --- | --- | --- | --- | --- | --- | --- | --- | --- | --- | --- | --- | --- | --- | --- | --- | --- | --- | --- | --- | --- | --- |
| C/C(=N\NC(=O)NCCCC(=O)O)c1cccc(N)c1 | 15.2 | 13.5 | 19.7 | 17.3 | 9.3 | 9.9 | 7.3 | Active | 11.2 | 9.6 | 4.8 | inactive | 6.5 | inactive | inactive | 6.6 | Active | 17.5 | 4.8 | inactive | Activity (Rattus norvegicus [5]): 0.9 s; Activity (Rattus norvegicus [7]): 1.4 s; Activity (Rattus norvegicus [9]): 1.7 s; Activity (Rattus norvegicus [17]): 1.2 s; inhibition in vivo at 100 mg/kg (Mus musculus [25]): 89%; Activity (Rattus norvegicus [26]): 2.4 s; Activity (Mus musculus [27]): Active; Activity (Rattus norvegicus [28]): 2.8 s; Activity (Mus musculus [29]): Active; Activity (Mus musculus [30]): inactive; Activity (Rattus norvegicus [31]): 19.5 s |
| O=C(O)CCCNC(=O)NN=C1CCCC1 | 1.9 | 11 | 18 | 8.6 | 32.1 | 17.7 | 5.1 | Active | 11.2 | 30.7 | 12 | inactive | 9.9 | inactive | inactive | 22.8 | Active | 10.9 | 25.3 | inactive | Activity (Rattus norvegicus [32]): 10.92 s; Activity (Rattus norvegicus [33]): 5.7 s; Activity (Rattus norvegicus [34]): 6.6 s; Activity (Rattus norvegicus [35]): 10.3 s; Activity (Rattus norvegicus [36]): 7.8 s; inhibition in vivo at 100 mg/kg (Mus musculus [25]): 90%; Activity (Rattus norvegicus [26]): 5.3 s; Activity (Mus musculus [27]): Active; Activity (Mus musculus [29]): inactive; Activity (Mus musculus [30]): inactive; Activity (Rattus norvegicus [31]): 9.6 s |
